Screens: PubChem, several laboratories
Compounds with a hit are over-represented: about 1.3% of the library has one in this group of screens.
EBV gp42 block – blocks Epstein-Barr virus glycoprotein 42 binding | Fluorescence polarization binding assay, mP read-out | inhibition, % (tested at 21.74 µM) | 0.42% of 220,000 active | Q1HVG2 | AID 1085; in the data active = inhibition above about 50%
MEX-5 binding – C. elegans MEX-5 TCR-2 RNA binding activity. Q9XUB2. MEX-5/FITC-TCR2 RNA binding, fluorescence polarization; hits give low values. activity score (negative = inhibition of binding), % at 10 µM. 0.38% of 300,000 active. AID 1832;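 active = inhibition past about -25% in most replicates, and total fluorescence under double the plate's negative control median, limit read from the data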;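 also: 0% = DMSO and -100% = 5 µM competing unlabeled TCR2 RNA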
GRK2 aptamer HTS – human GRK2 inhibition via aptamer displacement; 0.59% of 330,000 active; bead flow cytometry, FAM-aptamer displacement from GRK2; inhibition of aptamer binding, % at 10 µM; P25098;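 active = inhibition of aptamer binding above 40%, roughly 3 SD of noise, on plates passing a quality check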;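 also: median bead fluorescence of bound FAM aptamer so fluorescent compounds give negative values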
Keap1 Nrf2 FP – Keap1-Nrf2 (human) interaction inhibition. Q14145. Keap1 Kelch-Nrf2 peptide fluorescence polarization, 1536-well. inhibition, % at 9.4 µM. 0.15% of 340,000 active. AID 504523; in the data active = inhibition above about 12%;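 also: human Keap1 Kelch domain with fluorescein labeled Nrf2 9mer peptide probe; 0% = neutral control wells and 100% = peptide positive control; higher means more block of Keap1 binding to Nrf2 peptide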
Target sequence (Q14145 whole entry, looked up, the tested form may be a part): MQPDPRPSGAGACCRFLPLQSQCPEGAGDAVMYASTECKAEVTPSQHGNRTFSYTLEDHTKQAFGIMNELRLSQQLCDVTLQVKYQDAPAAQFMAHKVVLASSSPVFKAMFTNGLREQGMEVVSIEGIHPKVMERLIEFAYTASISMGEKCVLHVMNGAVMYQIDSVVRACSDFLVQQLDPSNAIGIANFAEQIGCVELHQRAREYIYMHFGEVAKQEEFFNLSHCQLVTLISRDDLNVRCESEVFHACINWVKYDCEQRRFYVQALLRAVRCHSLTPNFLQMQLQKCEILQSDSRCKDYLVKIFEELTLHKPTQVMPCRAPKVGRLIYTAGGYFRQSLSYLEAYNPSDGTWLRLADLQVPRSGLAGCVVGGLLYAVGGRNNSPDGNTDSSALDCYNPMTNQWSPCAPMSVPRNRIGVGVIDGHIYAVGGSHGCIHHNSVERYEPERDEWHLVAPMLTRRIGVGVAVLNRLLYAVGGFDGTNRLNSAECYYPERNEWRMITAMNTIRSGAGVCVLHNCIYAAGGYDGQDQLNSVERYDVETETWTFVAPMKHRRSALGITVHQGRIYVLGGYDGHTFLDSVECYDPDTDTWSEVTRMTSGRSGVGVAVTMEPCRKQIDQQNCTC
LANA DNA inh – KSHV C-LANA DNA binding inhibition; MBP-C-LANA/FAM-LBS DNA binding, fluorescence polarization; inhibition, % at 9 µM; 0.078% of 340,000 active;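 active = highest replicate inhibition at or above 60% at 9 µM, even if other replicates fall short; inactive = all replicates below 60% inhibition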;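 also: 0% = neutral control wells and 100% = 4 µM acridine orange control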
T cell modulator – T cell immune modulation candidate; 2C CD8+ T cell-vesicle binding, flow cytometry; hits give low values; response (vesicle binding), % at 7 µM; 0.068% of 330,000 active; AID 2052;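 active = response, share of CD8 T cells binding vesicles, and their 90th percentile fluorescence all below set limits, cut at about 80% in these data, passing the limit was not always enough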;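 also: values below 100% mean blocked vesicle binding to the CD8+ T cells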
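Also added: QL9-peptide-loaded Drosophila micro-vesicles bearing Ld, ICAM-1 and B7-1; Test system: purified 2C TCR transgenic mouse naive CD8+ T cells; Measured by: cytometric PE anti-B7-1 and Alexa647 anti-CD8 signals after 1% paraformaldehyde fixation; Timing: binding step 1.5 h, 37 °C, antibody labelling 20 min, ice.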
GRK2 CP1 – confirmation of human GRK2 inhibitors displacing RNA aptamer. 4% of 2,000 active. AID 504451. shares compounds with GRK2 aptamer HTS. bead-bound GRK2, FAM-aptamer displacement, flow cytometry. aptamer displacement, % at 10 µM;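 active = aptamer displacement above 40%, near three times the noise of non-fluorescent compounds, on plates passing quality checks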;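 also: negative values mostly reflect intrinsic compound fluorescence rather than true enhancement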
Aptamer quench – counter-screen for GRK2 aptamer inhibitors: fluorescent aptamer quenchers | shares compounds with GRK2 aptamer HTS | Fluorescent RNA aptamer beads, quenching, flow cytometry; hits give high values | fluorescence change (kMESF span), kMESF (no concentration beside the values) | 110 tested, under 10 active | AID 504521;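 active = compounds whose bead fluorescence drops by more than 37 kMESF across the dose range, marking them as dye quenchers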
FAM quench CP1 – quenches fluorescent RNA aptamer, GRK2 hit artifact; fluorescence response (% of DMSO), % at 10 µM; Carboxyfluorescein RNA aptamer on beads, flow cytometry quenching; hits give low values; shares compounds with GRK2 aptamer HTS; 2,000 tested, under 10 active;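 active = compounds that quench the bead-bound fluorescent RNA probe, cutting fluorescence to under half of the solvent control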;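 also: counterscreen run without GRK2 so only probe quenching by compound is measured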
Numbers without * were called inactive; ? = inconclusive; · = not tested or not shown.

SMILES	EBV gp42 block	MEX-5 binding	GRK2 aptamer HTS	Keap1 Nrf2 FP	LANA DNA inh	T cell modulator	GRK2 CP1	FAM quench CP1	others
O=C(N1CCCCCC1)N1CC1	·	·	·	5	·	·	·	·
CCOC(=O)c1cc(CC)sc1/N=C/C1C(=O)NC(=S)NC1=O	-126	-13	0	-17	-2	186	·	·
C[C@]12CCC3C(CCC4=C/C(=N/OCC(=O)NC(CCC(N)=O)C(=O)O)CC[C@@]43C)C1CCC2O (stereo not given in full)	·	1	0	-4	2	200	3	99
N#CCCn1cc(C(=O)Nc2ccc(F)cc2)c(-c2ccc([N+](=O)[O-])cc2)n1	-2	0	0	3	-2	396	·	·
CC[n+]1c(/C=C/N(C)c2ccccc2)sc2ccc(Cl)cc21	-4	5	92*	0	-2	278	41*	108	Aptamer quench=26
CCOC(=O)c1cc(CC)sc1/N=C/c1c(O)[nH]c(=S)[nH]c1=O	-162	-29*	1	-13	0	237	·	·
CN1C[C@H](CO)C=C2c3cccc4[nH]cc(c34)C[C@H]21	58*	?	0	9	17	466	·	·
CN1CCN(C(=O)COc2ccc(S(=O)(=O)N(C)Cc3ccccc3)cc2)CC1	-14	0	54*	0	0	0	-22	151
C=CCN1C(=O)NC(=O)/C(=C\c2ccc(-c3ccccc3[N+](=O)[O-])o2)C1=O	-3	-3	4	6	0	338	·	·
Cc1c(/C=N/O)c2ccccc2n1C	-15	0	3	1	0	244	·	·
CCOc1ccc(-n2c(O)c(C=Nc3ccc(N(CC)CC)cc3)c(=O)[nH]c2=O)cc1	82*	-19	3	-5	5	444	·	·
CCN(CC)c1ccc(N=Cc2c(O)n(-c3ccccc3C)c(=O)[nH]c2=O)cc1	-61	-4	27	-5	1	29	0	107
Cc1cc(=O)oc2c(C)c(OCC(=O)N3CCN(Cc4ccccc4)CC3)ccc12	·	2	0	3	0	329	4	102
CN1CCN(c2ccc(C(N)=O)cc2N)CC1	-11	1	43*	-5	6	272	-2	102
CCOc1ccccc1-n1c(O)c(C=Nc2ccc(N(CC)CC)cc2)c(=O)[nH]c1=O	-99	-13	1	-3	9	199	·	·
O=c1[nH]c(=O)n(Cc2ccco2)c(O)c1C=NCc1ccc2c(c1)OCO2	-96	-3	0	-3	0	332	1	102
CC(C)N1C(=O)/C(=C/C=C/c2ccco2)C(=O)N(Cc2ccco2)C1=O	-49	-1	16	-19	-3	230	11	103
CCCCn1c(O)c(C=NCc2ccc3c(c2)OCO3)c(=O)[nH]c1=O	-8	1	94*	2	-1	162	-1	96
CCC1([N+](=O)[O-])COP(=O)(NCc2cccnc2)OC1 (stereo not given)	·	·	·	1	1	·	·	·
OCC1CO1 (stereo not given)	·	·	3	0	-1	663	·	·
NCCc1c[nH]c2ccccc12	-9	·	62*	-4	1	174	-6	100
C[N+](C)(C)CCOC(=O)CBr	·	·	14	-4	-3	520	0	104
CCC(=O)OC1(Cc2ccc(CC)cc2)CC(C)N(C)CC1C (stereo not given)	-2	-2	0	-5	0	384	·	·
CC(=O)c1cn(Cc2ccccc2C#N)c2ccccc12	-13	-1	0	-3	-1	361	·	·
